Assay results reported in ChEMBL document CHEMBL1158496, “Design and synthesis of 2-(3-benzo[b]thienyl)-6,7-methylenedioxyquinolin-4-one analogues as potent antitumor agents that inhibit tubulin assembly” (J Med Chem, 2009).
The source made the active and inactive calls. The calls are words filed in the database; no cut-off is given here.

Key:
HL-60 = experiment: Cytotoxicity against human HL60 cells by MTT assay; assay type: functional, cell-based
Method in brief: (§1)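 After compound treatment, cells washed once with PBS and incubated 2 h with MTT. Formazan dissolved in DMSO, absorbance read at 570 nm.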

OVCAR-3 [1] = experiment: Cytotoxicity against human OVCAR-3 cells; assay type: functional, cell-based
[2] = Displacement of [3H]colchicine from tubulin at 1 uM […]
Method in brief: (§2)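 Tubulin (1.0 μM) incubated 10 min at 37 °C with 5.0 μM [3H]colchicine and inhibitor at 1.0 or 5.0 μM. At this time roughly 40–60% of maximal colchicine binding has occurred. Inhibition of radiolabel binding measured.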

KB = experiment: Cytotoxicity against human KB cells by SRB assay; assay type: functional, cell-based
Method in brief: (§3)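 Cells exposed to compound or DMSO for the stated periods, fixed with 10% TCA, then stained with 0.4% (w/v) SRB in 1% acetic acid. Unbound dye removed with 1% acetic acid, bound dye dissolved in 10 mM Trizma base, absorbance read at 515 nm.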

KM12 = experiment: Cytotoxicity against human KM12 cells; assay type: functional, cell-based
HCC 2998 = experiment: Cytotoxicity against human HCC2998 cells; assay type: functional, cell-based
[3] = Displacement of [3H]colchicine from tubulin at 5 uM by turbidimetry; method in brief: as §2
[4] = Inhibition of tubulin polymerization
Method in brief: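 Turbidimetric assembly assay. Tubulin 1.0 mg/mL (10 μM) preincubated 15 min at 30 °C with varying drug concentrations, without GTP. Samples then chilled, 0.4 mM GTP added, and turbidity followed for 20 min at 30 °C after a temperature jump from 0 °C.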

SK-MEL-5 = experiment: Cytotoxicity against human SK-MEL-5 cells; assay type: functional, cell-based
A549 = experiment: Cytotoxicity against human A549 cells by SRB assay; assay type: functional, cell-based; method in brief: as §3
SNB-75 = experiment: Cytotoxicity against human SNB75 cells; assay type: functional, cell-based
[5] = Cytotoxicity against human Hep3B cells by MTT assay; assay type: functional, cell-based, Hep 3B2; method in brief: as §1
[6] = Cytotoxicity against human KBVIN cells by SRB assay; assay type: functional, cell-based; method in brief: as §3
HCT-116 = experiment: Cytotoxicity against human HCT116 cells by MTT assay; assay type: functional, cell-based; method in brief: as §1
SF-539 = experiment: Cytotoxicity against human SF539 cells; assay type: functional, cell-based
IGROV-1 = experiment: Cytotoxicity against human IGROV1 cells; assay type: functional, cell-based
DU-145 = experiment: Cytotoxicity against human DU145 cells by SRB assay; assay type: functional, cell-based; method in brief: as §3
OVCAR-3 [7] = experiment: Antitumor activity against human OVCAR-3 cells xenografted in nude mouse assessed as life span extension at 200 mg/kg, ip once weekly for three courses; assay type: functional; settings: route intraperitoneal
OVCAR-3 [8] = experiment: Antitumor activity against human OVCAR-3 cells xenografted in nude mouse dosed as ip once weekly for three courses; assay type: functional
OVCAR-3 [9] = experiment: Antitumor activity against human OVCAR-3 cells xenografted in nude mouse assessed as life span extension at 134 mg/kg, ip once weekly for three courses; assay type: functional; settings: route intraperitoneal
OVCAR-3 [10] = experiment: Antitumor activity against human OVCAR-3 cells xenografted in nude mouse assessed as life span extension at 79 mg/kg, ip once weekly for three courses; assay type: functional; settings: route intraperitoneal

Compound | IC50 [4] [nM] | IC50 (HL-60) [nM] | IC50 (KB) [nM] | IC50 (A549) [nM] | IC50 [5] [nM] | IC50 [6] [nM] | IC50 (HCT-116) [nM] | IC50 (DU-145) [nM] | also measured
O=c1cc(-c2coc3ccccc23)[nH]c2cc3c(cc12)OCO3 | 580 | 30 | 1050 | 2980 | 90 | 590 | 50 | 1870 | Activity (OVCAR-3 [1]): Active; Activity [2]: 39%; Activity (KM12): Active; Activity (HCC 2998): Active; Activity [3]: 51%; Activity (SK-MEL-5): Active; Activity (SNB-75): Active; Activity (SF-539): Active; Activity (IGROV-1): Active
O=c1cc(-c2ccccc2F)[nH]c2cc3c(cc12)OCO3 | – | – | – | – | – | – | – | – | Activity (OVCAR-3 [7]): 124%; MTD (OVCAR-3 [8]): >200 mg/kg; Activity (OVCAR-3 [9]): 133%; Activity (OVCAR-3 [10]): 79%
Cc1c(-c2cccc3ccccc23)c(=O)[nH]c2cc3c(cc12)OCO3 | – | > 10000 | – | – | 4300 | – | > 10000 | – | –
COc1ccc(/C=C\c2cc(OC)c(OC)c(OC)c2)cc1O | – | – | – | – | – | – | – | – | Activity [2]: 91%
O=c1cc(-c2cc3ccccc3s2)[nH]c2cc3c(cc12)OCO3 | – | > 1000 | > 1000 | > 1000 | > 1000 | > 1000 | > 1000 | > 1000 | –
COc1cccc(-c2cc(O)c3cc(N4CCCC4)ccc3n2)c1 | – | – | – | – | – | – | – | – | MTD (OVCAR-3 [8]): 25 mg/kg
Cc1cnc2nc(-c3csc4ccccc34)cc(O)c2c1 | 370 | – | – | – | – | – | – | – | –

More lines, main results first:

IC50 [4] [nM] | Compound | IC50 (HL-60) [nM] | IC50 (KB) [nM] | IC50 (A549) [nM] | IC50 [5] [nM] | IC50 [6] [nM] | IC50 (HCT-116) [nM] | IC50 (DU-145) [nM] | also measured
760 | O=c1cc(-c2csc3ccccc23)[nH]c2cc3c(cc12)OCO3 | 170 | > 250 | > 250 | 60 | > 250 | 140 | > 250 | Activity [2]: 25%; Activity [3]: 61%
> 40000 | O=c1cc(-c2cccc3cc4ccccc4cc23)[nH]c2cc3c(cc12)OCO3 | 530 | – | – | 2200 | – | 1600 | – | –
> 40000 | O=c1cc(-c2ccc3ccccc3n2)[nH]c2cc3c(cc12)OCO3 | > 5000 | > 5000 | > 5000 | > 5000 | > 5000 | > 5000 | > 5000 | –
> 40000 | O=c1cc(-c2ccc3ccccc3c2)[nH]c2cc3c(cc12)OCO3 | 500 | > 1000 | > 1000 | > 1000 | > 1000 | > 1000 | > 1000 | –
> 4000 | O=c1cc(-c2cc3ccccc3o2)[nH]c2cc3c(cc12)OCO3 | > 1000 | > 1000 | > 1000 | > 1000 | > 1000 | > 1000 | > 1000 | –
640 | O=c1cc(-c2cccc3ccccc23)[nH]c2cc3c(cc12)OCO3 | 70 | 130 | 130 | 70 | 190 | 70 | 130 | Activity [2]: 33%; Activity [3]: 67%
> 40000 | O=c1cc(-c2ccnc3ccccc23)[nH]c2cc3c(cc12)OCO3 | > 5000 | > 5000 | > 5000 | > 5000 | > 5000 | > 5000 | > 5000 | –
> 4000 | O=c1cc(-c2cnc3ccccc3c2)[nH]c2cc3c(cc12)OCO3 | > 100 | > 100 | > 100 | > 100 | > 100 | > 100 | > 100 | –
27000 | O=c1cc(-c2cccc3ncccc23)[nH]c2cc3c(cc12)OCO3 | > 10000 | > 10000 | > 10000 | > 10000 | > 10000 | > 10000 | > 10000 | –
